Test results reported in publication PMC4454367 (Environmental science & technology, 2015).
Where “and” joins values, the source holds several entries; their conditions need not be identical. Identical values can stand only once.

Legend:
A. mexicanum AHR [1] = biological target: T1, A. mexicanum AHR (Ambystoma mexicanum, UniProt A0A0F6TLE0); experiment: Transactivation; format: cell-based
T1 sequence (A0A0F6TLE0 1-853): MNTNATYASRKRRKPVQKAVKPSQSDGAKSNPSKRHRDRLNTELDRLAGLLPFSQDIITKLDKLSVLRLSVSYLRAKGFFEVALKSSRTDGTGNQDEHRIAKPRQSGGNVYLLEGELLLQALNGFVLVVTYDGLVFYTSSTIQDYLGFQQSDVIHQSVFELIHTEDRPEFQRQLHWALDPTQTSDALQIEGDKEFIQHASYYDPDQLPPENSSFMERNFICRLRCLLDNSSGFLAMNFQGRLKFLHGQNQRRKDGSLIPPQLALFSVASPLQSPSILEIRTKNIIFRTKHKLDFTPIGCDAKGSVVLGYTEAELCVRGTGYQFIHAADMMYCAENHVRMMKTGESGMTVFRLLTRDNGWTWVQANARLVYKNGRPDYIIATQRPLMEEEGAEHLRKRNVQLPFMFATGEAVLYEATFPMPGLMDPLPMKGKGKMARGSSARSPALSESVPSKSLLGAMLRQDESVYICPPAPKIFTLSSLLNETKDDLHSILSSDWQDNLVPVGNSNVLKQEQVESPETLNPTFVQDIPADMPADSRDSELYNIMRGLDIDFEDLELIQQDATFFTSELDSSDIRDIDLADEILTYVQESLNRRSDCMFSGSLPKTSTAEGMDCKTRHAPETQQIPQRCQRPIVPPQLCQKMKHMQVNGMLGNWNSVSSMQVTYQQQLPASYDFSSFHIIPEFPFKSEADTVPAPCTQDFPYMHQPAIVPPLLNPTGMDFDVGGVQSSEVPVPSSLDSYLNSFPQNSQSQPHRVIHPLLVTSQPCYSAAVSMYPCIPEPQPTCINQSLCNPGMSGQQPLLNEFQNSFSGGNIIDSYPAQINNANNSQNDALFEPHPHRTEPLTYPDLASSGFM

A. mexicanum AHR [2] = biological target: T1, A. mexicanum AHR; experiment: Velocity sedimentation analysis of [3H]TCDD binding, A. mexicanum AHR; details: 2 nM [3H]TCDD, 18 h at 4°, sucrose gradients, in vitro synthesized AHR
Method in brief: (§1)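 AHR made in vitro from pCMVTNT in a rabbit reticulocyte coupled transcription/translation system, diluted 1:1 in MEDMDG buffer (pH 7.5, molybdate, glycerol, DTT), incubated 18 h at 4° with 2 nM [1,6-3H]TCDD. Run on 10–30% sucrose gradients at 65,000 rpm for 90 min with [14C]catalase marker. Fractions scintillation-counted; specific binding is peak fractions minus empty-vector lysate. Three replicates, mean ± standard error.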

X. laevis AHR1β [3] = biological target: T2, X. laevis AHR1β (Xenopus laevis, UniProt Q4QY30); experiment: Velocity sedimentation analysis of [3H]TCDD binding, X. laevis AHR1β; details: 2 nM [3H]TCDD, 18 h at 4°, sucrose gradients, in vitro synthesized AHR
T2 sequence (Q4QY30 1-834): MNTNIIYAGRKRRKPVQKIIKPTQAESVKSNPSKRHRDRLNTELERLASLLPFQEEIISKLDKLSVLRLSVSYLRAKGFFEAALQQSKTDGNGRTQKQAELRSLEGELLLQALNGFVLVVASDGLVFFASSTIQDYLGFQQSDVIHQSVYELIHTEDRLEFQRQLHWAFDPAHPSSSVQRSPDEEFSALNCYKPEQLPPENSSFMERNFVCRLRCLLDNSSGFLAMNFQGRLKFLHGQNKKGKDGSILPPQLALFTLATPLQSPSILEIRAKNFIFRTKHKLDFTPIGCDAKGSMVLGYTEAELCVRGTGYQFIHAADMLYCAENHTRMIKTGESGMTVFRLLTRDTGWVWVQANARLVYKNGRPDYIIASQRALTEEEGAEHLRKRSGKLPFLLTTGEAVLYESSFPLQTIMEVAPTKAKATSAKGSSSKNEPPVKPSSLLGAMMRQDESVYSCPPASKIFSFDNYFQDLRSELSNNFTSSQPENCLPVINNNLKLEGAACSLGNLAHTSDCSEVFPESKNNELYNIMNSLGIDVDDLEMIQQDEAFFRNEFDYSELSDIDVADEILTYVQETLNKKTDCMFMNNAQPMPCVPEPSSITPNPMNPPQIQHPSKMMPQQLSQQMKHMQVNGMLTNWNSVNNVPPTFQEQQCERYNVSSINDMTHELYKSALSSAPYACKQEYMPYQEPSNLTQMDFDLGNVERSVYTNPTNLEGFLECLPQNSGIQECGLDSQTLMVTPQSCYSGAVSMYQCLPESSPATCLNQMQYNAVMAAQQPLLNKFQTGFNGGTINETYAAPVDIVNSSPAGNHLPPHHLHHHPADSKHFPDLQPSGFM
Method in brief: as §1

AHR2 from zebrafish = details: TCDD binding; cited from earlier work
X. laevis AHR1α = details: read-out: apparent Kd; TCDD binding; cited from earlier work
X. laevis AHR1β [4] = biological target: T2, X. laevis AHR1β; details: cited from earlier work
chicken AHR = details: TCDD binding; cited from earlier work
mouse AHR = details: TCDD binding; cited from earlier work
tern AHR = tern AHR (V325, A381) vs chicken AHR (I325, S381); cited from earlier work
[5] = system: larvae of the tiger salamander; details: cited from earlier work
zebrafish = details: cited from earlier work
X. laevis AHR1β [6] = biological target: T2, X. laevis AHR1β; experiment: Transactivation; format: cell-based

SMILES | EC50 of A. mexicanum AHR relative to that of the mouse:frog chimera (A. mexicanum AHR [1]; TCDD 24 h, fold greater than chimeric AHR) [fold] | Specific [3H]TCDD binding peak relative to mouse AHR or chimeric AHR (A. mexicanum AHR [2]) | Specific [3H]TCDD binding peak relative to mouse AHR or chimeric AHR (X. laevis AHR1β [3]) | Kd (AHR2 from zebrafish) [nM] | Kd (X. laevis AHR1α) [nM] | Kd (saturability of TCDD binding) (X. laevis AHR1β [4]) | Kd (chicken AHR) [nM] | Kd (mouse AHR) [nM] | TCDD affinity of tern AHR, fold lower than the chicken AHR (tern AHR) [fold] | nominal TCDD concentrations defined as sub-lethal [5] | LC100 (zebrafish) | EC50 (A. mexicanum AHR [1]) [nM] | EC50 of axolotl AHR relative to that of the chimeric AHR (A. mexicanum AHR [1]; FICZ 3 h exposure, fold greater than chimeric AHR) | EC50 (X. laevis AHR1β [6]) [nM]
Clc1cc2c(cc1Cl)Oc1cc(Cl)c(Cl)cc1O2 [TCDD, 2,3,7,8-tetrachlorodibenzo-p-dioxin] | ~300 | one-tenth | approximately one-tenth | 1.1 | 47.2 | unsaturable | 0.8 | 2.4 | 7 | up to 3.0 μg/L and ≤ 9.3 nM | no more than 1.55 nM |  |  | 
O=Cc1c2[nH]c3ccccc3c2cc2[nH]c3ccccc3c12 [FICZ, 6-formylindolo[3,2-b]carbazole] |  |  |  |  |  |  |  |  |  |  |  | 0.45 | about 45 fold | 0.14
